Source: ChEMBL document CHEMBL4406862, “Chalcone derivatives targeting mitosis: synthesis, evaluation of antitumor activity and lipophilicity” (Eur J Med Chem, 2019)
The source made the active and inactive calls. No cut-off for these calls is given here.

Columns and labels:
[1] = Antiproliferative activity against human A375-C5 cells assessed as reduction in cell viability incubated for 48 hrs by sulforhodamine B assay; format: functional; settings: A375-C5, 48 h
How it was run: (§1)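 Cells in RPMI-1640 with 5% FBS, 37 °C, 5% CO2; seeded 0.05×10^6 cells/well, 24 h, then two-fold serial dilutions from 0 to 150 μM (DMSO up to 0.25%) for 48 h. TCA fixation, SRB stain 30 min, dye solubilized in 10 mM Tris, absorbance 515 nm. GI50 from dose-response curve; mean ± SD, at least three independent experiments in duplicate.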

[2] = Lipophilicity, log k of compound in DMPC/buffer incubated for 30 mins by spectrophotometry; format: physicochemical; settings: 0.5 h
How it was run: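 DMPC liposomes made by thin-film hydration in HEPES buffer, extruded at 40 °C. Fixed compound concentration with DMPC 50–1000 μM, incubated 30 min at 37 °C, pH 7.4; spectra 250–500 nm against compound-free references. Second-derivative values fitted (nonlinear least squares) versus lipid concentration to give Kp; lipid molar volume 0.66 L mol⁻¹; mean ± SD of at least three experiments.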

[3] = n-Octanol/water partition coefficient, log P of the compound incubated for 30 mins by spectrophotometry; format: physicochemical
MCF7 = experiment: Antiproliferative activity against human MCF7 cells assessed as reduction in cell viability incubated for 48 hrs by sulforhodamine B assay; format: functional; settings: MCF7, 48 h; how it was run: as §1
NCI-H460 [4] = experiment: Antiproliferative activity against human NCI-H460 cells assessed as reduction in cell viability incubated for 48 hrs by sulforhodamine B assay; format: functional; settings: NCI-H460, 48 h; how it was run: as §1
NCI-H460 [5] = experiment: Induction of mitotic arrest in human NCI-H460 cells assessed as mitotic index 1 uM incubated for 15 hrs by DAPI staining based phase contrast microscopy (reference value: 11.3 %); format: functional
NCI-H460 [6] = experiment: Induction of mitotic arrest in human NCI-H460 cells assessed as accumulation of bright round shape cells at 1 uM incubated for 15 hrs by phase contrast microscopy; format: functional, cell-based
NCI-H460 [7] = experiment: Cytotoxicity against human NCI-H460 cells assessed as reduction in cell viability at 0.5 times of GI50 incubated for 48 hrs by MTT assay relative to control; format: functional
How it was run: (§2)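 MTT 0.5 mg/ml in serum-free medium 4 h; formazan dissolved in isopropanol/Triton/HCl 2 h; absorbance 570 nm. Viability relative to untreated cells; mean ± SD of at least three independent experiments.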

NCI-H460 [8] = experiment: Induction of mitotic arrest in human NCI-H460 cells assessed as abnormal mitotic spindle morphology at 3 times of GI50 incubated for 15 hrs by immunostaining based fluorescence microscopy; format: functional, cell-based
How it was run: (§3)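 NCI-H460 on poly-L-lysine coverslips treated 15 h at 3×GI50; fixed in 2% paraformaldehyde, 0.5% Triton X-100 permeabilization, 10% FBS blocking; mouse anti-α-tubulin (1:2500) then Alexa Fluor 488 secondary (1:1500); DAPI 2 µg/mL. Fluorescence microscopy of spindles; multipolar spindles as percentage of total spindles; mean ± SD, three independent experiments.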

NCI-H460 [9] = experiment: Induction of mitotic arrest in human NCI-H460 cells assessed as mitotic index at 3 times of GI50 incubated for 15 hrs by DAPI staining based phase contrast microscopy (reference value: 11.3 %); format: functional
NCI-H460 [10] = experiment: Induction of mitotic arrest in human NCI-H460 cells assessed as condensed chromosome at 3 times of GI50 incubated for 15 hrs by DAPI staining based phase contrast microscopy; format: functional, cell-based
How it was run: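 NCI-H460 treated 15 h at 3×GI50; DAPI staining of DNA viewed to detect condensed chromosomes of mitotic cells.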

NCI-H460 [11] = experiment: Induction of mitotic arrest in human NCI-H460 cells assessed as accumulation of bright round shape cells at 3 times of GI50 incubated for 15 hrs by phase contrast microscopy; format: functional, cell-based
NCI-H460 [12] = experiment: Cytotoxicity against human NCI-H460 cells assessed as reduction in cell viability at 1 times of GI50 incubated for 48 hrs by MTT assay relative to control; format: functional; how it was run: as §2
NCI-H460 [13] = experiment: Induction of cell death in human NCI-H460 cells assessed as micronucleation at 3 times of GI50 incubated for 24 hrs by DAPI staining based fluorescence microscopy; format: functional
How it was run: (§4)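 NCI-H460 cells exposed 24 h, DAPI-stained for DNA, nuclear morphology and micronucleation examined by fluorescence microscopy.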

NCI-H460 [14] = experiment: Induction of cell death in human NCI-H460 cells assessed as abnormal nuclear morphology at 3 times of GI50 incubated for 24 hrs by DAPI staining based fluorescence microscopy; format: functional; how it was run: as §4
NCI-H460 [15] = experiment: Induction of mitotic arrest in human NCI-H460 cells assessed as decrease in chromosome align at metaphase plate at 3 times of GI50 incubated for 15 hrs by DAPI staining based fluorescence microscopy; format: functional, cell-based; how it was run: as §3
NCI-H460 [16] = experiment: Potentiation of paclitaxel-induced cytotoxicity against human NCI-H460 cells assessed as reduction in cell viability at 1 times of GI50 incubated for 48 hrs by MTT assay (reference value: 92.3 %); format: functional; how it was run: as §2
NCI-H460 [17] = experiment: Potentiation of paclitaxel-induced cytotoxicity against human NCI-H460 cells assessed as reduction in cell viability at 0.5 times of GI50 incubated for 48 hrs by MTT assay (reference value: 92.3 %); format: functional; how it was run: as §2
NCI-H460 [18] = experiment: Induction of mitotic arrest in human NCI-H460 cells assessed as multipolar spindles at 3 times of GI50 incubated for 15 hrs by fluorescence microscopy (reference value: 2 %); format: functional; how it was run: as §3
NCI-H460 [19] = experiment: Cytotoxicity against human NCI-H460 cells assessed as reduction in cell viability at 25 nM incubated for 48 hrs by MTT assay; format: functional, cell-based; how it was run: as §2

Structure (SMILES)	log Kp [2]	logP at 0.5 h [3]	GI50 (MCF7) [µM]	GI50 (NCI-H460 [4]) [µM]	GI50 [1] [µM]	further results
Cc1csc(C(=O)/C=C/c2ccc(Cl)c(Cl)c2)c1	2.8	4.65	22.5	15.5	12.1	–
COc1cc(-c2cc(-c3cccs3)n[nH]2)cc(OC)c1OC	3.16	2.99	> 37.5	> 37.5	> 37.5	–
COc1cc(-c2cc(-c3cc(C)cs3)n[nH]2)cc(OC)c1OC	4.04	3.27	16.3	16.1	16.1	–
Cc1csc(C(=O)/C=C/c2cc(Cl)cc(Cl)c2)c1	4.43	4.67	12.2	11.8	7.14	–
COC(=O)Nc1nc2cc(C(=O)c3cccs3)ccc2[nH]1 [NOCODAZOLE]	–	–	–	–	–	Activity (NCI-H460 [5]): 73.1%; Activity (NCI-H460 [6]): Active
COc1ccc(C(=O)/C=C/c2ccc(Cl)c(Cl)c2)cc1OC	3.14	4.52	15.1	27.7	4.14	–
COc1cc(OC)c(OC)cc1/C=C/C(=O)c1cccs1	3.49	3.02	12.6	13.6	11.1	–
CC(=O)O[C@H]1C(=O)[C@@]2(C)[C@H]([C@H](OC(=O)c3ccccc3)[C@]3(O)C[C@H](OC(=O)[C@H](O)[C@@H](NC(=O)c4ccccc4)c4ccccc4)C(C)=C1C3(C)C)[C@]1(OC(C)=O)CO[C@@H]1C[C@@H]2O	–	–	–	–	–	Activity (NCI-H460 [19]): inactive
COc1cc(C2OC2C(=O)c2cccs2)cc(OC)c1OC (stereo not given)	2.8	2.51	59.9	61.8	38.5	–
COc1cc(C2OC2C(=O)c2cc(C)cs2)cc(OC)c1OC (stereo not given)	3.75	2.5	14	16.9	6.63	–
COc1ccc(/C=C/C(=O)c2cccs2)cc1OC	3.62	3.07	23.9	17.8	17.8	–
COc1ccc(/C=C/C(=O)c2ccc(OC)c(OC)c2)cc1OC	3.51	3.27	13.2	8.95	3.81	–

Continued, in another order:

log Kp [2]	logP at 0.5 h [3]	GI50 (MCF7) [µM]	GI50 (NCI-H460 [4]) [µM]	Structure (SMILES)	GI50 [1] [µM]	further results
4.33	4.38	11.7	8.34	O=C(/C=C/c1cc(Cl)cc(Cl)c1)c1cccs1	5.38	–
3.72	3.4	10.8	15.3	COc1ccc(/C=C/C(=O)c2cc(C)cs2)cc1OC	11.3	–
3.35	3.24	8.52	8.74	COc1cc(OC)c(OC)cc1/C=C/C(=O)c1ccc(OC)c(OC)c1	7.1	–
3.49	2.99	5.95	5.06	COc1cc(/C=C/C(=O)c2cccs2)cc(OC)c1OC	3.63	–
3.52	3.43	4.28	4.44	COc1cc(/C=C/C(=O)c2cc(C)cs2)cc(OC)c1	3.33	–
3.3	3.22	3.97	5.6	COc1ccc(C(=O)/C=C/c2cc(OC)c(OC)c(OC)c2)cc1OC	2.89	–
3.41	3.14	7.7	7.12	COc1cc(/C=C/C(=O)c2cccs2)cc(OC)c1	4.15	–
3.29	3.35	6.49	10.8	COc1cc(/C=C/C(=O)c2ccc(OC)c(OC)c2)cc(OC)c1	3.45	–
3.53	3.23	5.56	6.28	COc1cc(/C=C/C(=O)c2ccc(C)s2)cc(OC)c1OC	5.7	Activity (NCI-H460 [7]): 96.9%; Activity (NCI-H460 [8]): Active; Activity (NCI-H460 [9]): 25.8 - 49.37%; Activity (NCI-H460 [10]): Active; Activity (NCI-H460 [11]): Active; Activity (NCI-H460 [12]): 67.9%; Activity (NCI-H460 [13]): Active; Activity (NCI-H460 [14]): Active; Activity (NCI-H460 [15]): Active; Activity (NCI-H460 [16]): 46.8%; Activity (NCI-H460 [17]): 51.8%; Activity (NCI-H460 [18]): 28%
3.6	3.31	10.1	7.48	COc1cc(OC)c(OC)cc1/C=C/C(=O)c1cc(C)cs1	6.96	–
4.1	4.54	8.41	9.61	COc1ccc(C(=O)/C=C/c2cc(Cl)cc(Cl)c2)cc1OC	4.51	–
3.68	4.19	6.89	6.61	COc1cc(/C=C/C(=O)c2cc3ccccc3s2)cc(OC)c1OC	6.9	Activity (NCI-H460 [8]): Active; Activity (NCI-H460 [9]): 25.8 - 49.37%; Activity (NCI-H460 [10]): Active; Activity (NCI-H460 [11]): Active; Activity (NCI-H460 [15]): Active
3.54	3.29	3.26	3.02	COc1cc(/C=C/C(=O)c2cc(C)cs2)cc(OC)c1OC	3.21	–
4.29	3.22	9.75	8.35	COc1cc(/C=C/C(=O)c2cc3cccc(O)c3o2)cc(OC)c1OC	8.57	Activity (NCI-H460 [8]): Active; Activity (NCI-H460 [9]): 25.8 - 49.37%; Activity (NCI-H460 [10]): Active; Activity (NCI-H460 [11]): Active; Activity (NCI-H460 [15]): Active
2.77	4.35	12.1	8.44	O=C(/C=C/c1ccc(Cl)c(Cl)c1)c1cccs1	7.25	–
